Compound activity as filed in PubChem.
An excerpt weighted towards active compounds, which were near 0.48% of everything screened.
Rce1 inhib: yeast Ras-converting enzyme inhibition; calls only; yeast membranes, quenched prenylated peptide cleavage fluorescence; 290,000 compounds, 0.27% hits;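 active means fall in fluorescence gain of 50% or more versus controls, with final raw signal at or below 3038400; inconclusive means same 50% fall but final raw signal above 3038400; inactive means fall in fluorescence gain under 50%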;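 further: plate controls were neutral control wells for no effect and wells lacking membranes for full effect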
procasp3 activ: procaspase-3 (human) activation; P42574; activation, % at 8.5 µM; AID 463141; 330,000 compounds, 0.11% hits; recombinant procaspase-3 D3A, Ac-DEVD-pNA absorbance 405 nm;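 active means activation above the mean of all tested compounds plus 3 SD, cut at about 21% in these data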;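 further: 0% = DMSO alone and 100% = DMSO wells spiked with extra 5 µM PC-3 D3A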
Target sequence (P42574 whole entry D9A/D28A/D175A): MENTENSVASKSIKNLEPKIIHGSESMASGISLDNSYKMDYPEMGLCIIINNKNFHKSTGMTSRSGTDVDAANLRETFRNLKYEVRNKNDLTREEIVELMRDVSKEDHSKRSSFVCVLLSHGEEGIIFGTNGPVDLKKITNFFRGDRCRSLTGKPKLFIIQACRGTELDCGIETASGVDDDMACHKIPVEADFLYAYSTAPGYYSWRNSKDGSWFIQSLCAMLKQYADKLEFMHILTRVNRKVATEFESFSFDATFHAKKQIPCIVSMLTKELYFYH
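material = Procaspase-3 D3A mutant | probe or stimulus = Ac-DEVD-pNA | compound = single dose, 8.5 µM nominal compound, 0.8% DMSO | timing = 1 h preincubation, 2 h reaction | measured by = 405 nm absorbance of p-nitroaniline, reads at 0 and 120 min | benchmarks = DMSO-only low control, 5 µM PC-3 D3A high control | repeats = singlicate, each compound tested once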
A1 inh: inhibitors of the anti-apoptotic protein A1, read as caspase activation. MEF A1-2A-BIM cells, Caspase-Glo 3/7 luminescence, 3 h; percent of clofoctol response, vehicle zero. caspase activation, % (test concentration not listed). 330,000 compounds, 0.066% hits. AID 2462;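 active means over half of replicate activation scores above 10%, or exactly half above 10 with the replicate mean above 10; inconclusive means replicate mean below 10 yet half the replicates above 10; inactive means over half of replicates below 10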
procasp7 counter: counter-screen: procaspase-7 (human) activation. P55210. recombinant procaspase-7, Ac-DEVD-pNA absorbance 405 nm; D23A/D198A/D206A triple mutant, cannot self-cleave; scale: DMSO 0, 5 µM enzyme 100. activation, % at 8.5 µM. 330,000 compounds, 0.093% hits. AID 463210;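 active means percent activation above the screen-wide mean plus 3 SD, cut at about 25% in these data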
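System: Uncleavable procaspase-7 mutant enzyme; Amount: 2 µM procaspase-7 mutant as dispensed; Schedule: 1 h compound preincubation, 2 h substrate cleavage, 25 °C; Measured by: 405 nm absorbance of p-nitroaniline; Evaluation: percent activation from buffer-corrected 0–120 min absorbance change; Control set: low DMSO alone, high DMSO plus 5 µM PC-7.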
PolyA inh: inhibitors of polyadenylation in S. cerevisiae; 300,000 compounds, 0.02% hits; activity score, % at 12 µM; S. cerevisiae SKY197-pL101 polyadenylation reporter, beta-gal luminescence; efflux-impaired pdr1/pdr3 knockout yeast; score 100 = 6 SD above DMSO;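 active means lowest replicate activity score at least 50, where 100 means six control SD above control mean; inconclusive means lowest score under 50 but half or more replicates reach 50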;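 further: yeast exposed to compound for 9 h at 30 °C; higher score means more reporter readthrough which indicates perturbed polyadenylation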
The depositor's hits bear a star; i = inactive; ? = inconclusive; . = no result given; + = active, no number.

SMILES	Rce1 inhib	procasp3 activ	A1 inh	procasp7 counter	PolyA inh
COc1cccc(-c2cc(C(F)(F)F)n3ncc(S(=O)(=O)c4ccccc4)c3n2)c1	+	-12	2	-1	-9
CN(C)S(=O)(=O)c1ccc(NC(=O)/C=C/c2ccccc2Cl)cc1	+	-7	0	3	-15
Cc1nn(C(C)C(=O)NC2CCCCC2)c(=O)c2nn(-c3ccccc3)c(C)c12 (centres undefined)	i	3	0	2	1
CCOC(=O)c1ccc(NC(=O)CN2CCN(Cc3ccccc3)CC2)cc1	i	-1	-1	-10	-5
CN(C)c1nc(C(=O)O)nc(N2CCOCC2)n1	i	-3	2	6	23
CCOC(=O)c1c(-c2ccccc2)oc2ccc(OCC(O)CNCCN(C)C)cc12 (centres undefined)	+	-6	0	-4	3
CCOC(=O)c1ccc(NC(=O)N2CCN(Cc3ccccc3)CC2)cc1	+	-7	1	14	10
CCOC(=O)[C@@H]1[C@H]2COc3ccccc3[C@@H]2N2C(=O)N(c3cccc(Cl)c3)C(=O)[C@]12C	i	3	0	-11	-13
Cc1ccc(C(=O)N/N=C/c2cn(Cc3ccccc3)c3ccccc23)cn1	i	-3	0	2	-9
CCOc1ccc(S(=O)(=O)N2CCCC(C(=O)Nc3cc(C)cc(C)c3)C2)cc1 (centres undefined)	i	-1	0	-11	-6
COc1ccccc1-c1cc(C(F)(F)F)nc(S(=O)(=O)CCCC(=O)N2CCOCC2)n1	i	2	6.1*	-11	4
O=C(NCCC1=CCCCC1)c1c(O)nc2ccccn2c1=O	i	4	-1	9	69*
O=C(c1cccs1)N1CCCC(c2nc3c(nnn3Cc3c(Cl)cccc3Cl)c(=O)[nH]2)C1 (centres undefined)	i	3	2	12	-10
COc1ccc(C(CNC(=O)COc2ccc(C)c(C)c2)N2CCCCC2)cc1 (centres undefined)	i	7	.	14	2
CCCc1cc(=O)n2[nH]c(C)c(-c3ccccc3)c2n1	+	4	2	7	2
COc1cccc2sc3ccc(C#CC4(O)CCCCC4)cc3c(=O)c12	+	3	0	-4	-8
Cc1ccc(OCCn2c3ccccc3n3nc(C)c(=O)nc23)cc1	+	0	0	4	-1
COC(=O)COc1cc(OCC(=O)OC)c2c(-c3ccccc3)cc(=O)oc2c1	i	-4	0	5	-6
CCn1c2ccccc2c2cc(/C=N/NC(=O)c3ccncc3)ccc21	i	2	0	3	-4
Cc1ccc(NC(=O)c2sc3nc(N4CCOCC4)c4c(c3c2N)CC(C)(C)OC4)cc1	i	-16	-2	-28	-6
O=C1C(=O)N(C/C=C/c2ccccc2)c2ccccc21	+	-1	?	-1	-10
CC1CCC/C(=C\Nc2ccccc2C(=O)O)C1=O (centres undefined)	+	3	0	-19	-8
Cn1c(=O)c(C(=O)NCCO)c(O)c2ccccc21	+	11	1	15	2
COC(=O)c1ccc(-c2ccc(CNCC(O)c3ccccc3)o2)cc1 (centres undefined)	+	-3	0	5	-6
Cn1c(CN2CCCC2)c(C#N)c2ccccc21	i	4	-1	1	10
O=C(OC1CCCCC1)c1cc2ccccc2oc1=O	i	-4	-1	2	-3
CCOc1ccccc1N1CC(C(=O)NC2CCCCCC2)CC1=O (centres undefined)	.	-2	1	0	.
COCCNc1c2c(nc3c(-c4ccccc4)c(C)nn13)CCCC2	i	8	0	-3	-15
NC(=O)c1ccc(NC(=O)COC(=O)/C=C/c2cn(-c3ccccc3)nc2-c2cccnc2)cc1	i	10	0	10	2
CCOc1ccc2[nH]c3c(N4CCc5ccccc5C4)ncnc3c2c1	+	2	1	-5	-8
